Shown are actives, neighbours in structure and some others; about 1.4% of the full set was active somewhere.
m-calpain inh: calpain II (pig) inhibition; purified calpain II, fluorogenic peptide substrate, 30 min; inhibition, % at 16 µM; 0.37% of 220,000 active;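 active = inhibition above about 50%, limit read from the data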
Thrombin inh: thrombin (human) inhibition; P00734; alpha-thrombin, Boc-VPR-AMC fluorogenic substrate cleavage; inhibition, % at 5 µM; 0.26% of 220,000 active;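 active = inhibition at or above 40%; inactive = inhibition below 40%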
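System: human alpha-thrombin protein; Compound dosing: one concentration per compound, 5 µM, with 0.2% DMSO; Timing: reaction at room temperature; Technique: AMC fluorescence, 355/460 nm; Controls: enzyme without compound as high, wells lacking enzyme as low.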
FXIa inh: inhibitors of human coagulation factor XIa; P03951; purified FXIa, Boc-Glu-Ala-Arg-AMC fluorogenic substrate; 0.14% of 220,000 active; inhibition, % at 5 µM;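 active = inhibition of at least 40%; inactive = inhibition below 40%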;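 note: fluorescence of freed AMC excited at 355 nm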
FXIIa inh 1536: blocks human coagulation factor XIIa protease activity; purified FXIIa, Boc-QGR-AMC fluorogenic substrate, 2 h; P00748; inhibition, % at 5 µM; 0.3% of 220,000 active; AID 800; in the data active = inhibition above about 40%
Target sequence (P00748 20-372 limits assumed): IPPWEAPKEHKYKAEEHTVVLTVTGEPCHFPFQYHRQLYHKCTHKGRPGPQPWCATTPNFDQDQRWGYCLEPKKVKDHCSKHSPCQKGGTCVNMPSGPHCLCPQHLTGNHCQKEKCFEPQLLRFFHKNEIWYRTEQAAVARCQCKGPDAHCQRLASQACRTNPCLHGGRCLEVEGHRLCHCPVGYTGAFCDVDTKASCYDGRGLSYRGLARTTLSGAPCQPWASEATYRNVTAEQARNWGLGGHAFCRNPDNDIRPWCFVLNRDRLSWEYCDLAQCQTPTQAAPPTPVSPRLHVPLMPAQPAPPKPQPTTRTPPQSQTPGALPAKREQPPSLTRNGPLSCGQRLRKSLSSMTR
Target sequence (P00748 373-615 limits assumed): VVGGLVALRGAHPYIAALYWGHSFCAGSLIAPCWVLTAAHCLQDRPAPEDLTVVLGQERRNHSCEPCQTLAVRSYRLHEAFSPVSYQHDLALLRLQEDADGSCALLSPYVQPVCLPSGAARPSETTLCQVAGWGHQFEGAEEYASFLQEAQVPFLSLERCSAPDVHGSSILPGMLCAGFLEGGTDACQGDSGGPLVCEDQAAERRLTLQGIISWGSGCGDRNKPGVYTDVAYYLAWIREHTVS
hK5 inh: kallikrein 5 (human) inhibition. Q9Y337. recombinant hK5, fluorogenic AMC substrate cleavage. inhibition, % at 5 µM. 0.59% of 210,000 active;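 active = inhibition of 40% or more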
A number is an active result.

Screening Cc1ccc(N=C2NC(=O)/C(=C\c3ccsc3)S2)c(C)c1 returned m-calpain inh inactive, Thrombin inh inactive, FXIa inh inactive, FXIIa inh 1536 inactive and hK5 inh inactive.
Screening COc1ccc(N2CCN(C(CNS(=O)(=O)c3ccc4c(c3)OCCO4)c3ccco3)CC2)cc1 (configuration not stated) returned m-calpain inh inactive, Thrombin inh inactive, FXIa inh inactive, FXIIa inh 1536 inactive and hK5 inh inactive.
Screening COc1ccc(CCNC(=O)C2CCC(CNS(=O)(=O)c3ccccc3)CC2)cc1OC (configuration not stated) returned m-calpain inh inactive, Thrombin inh 53, FXIa inh inactive, FXIIa inh 1536 inactive and hK5 inh inactive.
For Cc1ccc(N2CC(C(=O)Nc3c(C)n(C)n(-c4ccccc4)c3=O)CC2=O)cc1 (configuration not stated) the results were m-calpain inh inactive, Thrombin inh inactive, FXIa inh inactive, FXIIa inh 1536 inactive and hK5 inh inactive.
N#CCCC1CCCC=C1N(Cc1ccccc1)C(=O)C(Cl)Cl (configuration not stated) was read as m-calpain inh inactive, Thrombin inh inactive, FXIa inh 57.5, FXIIa inh 1536 inactive and hK5 inh inactive.
CCn1c(C)nc2cc(C(=O)NNC(=S)Nc3ccc(C)cc3)ccc21 was read as m-calpain inh inactive, Thrombin inh 43, FXIa inh inactive, FXIIa inh 1536 51 and hK5 inh inactive.
`Cc1ccc(-c2ccc([C@H]3[C@@H]4C=CCC[C@@]4(C)C(=O)N3Cc3ccccc3)c(F)c2)cc1` gave m-calpain inh 66, Thrombin inh inactive, FXIa inh inactive, FXIIa inh 1536 inactive and hK5 inh inactive.
COc1cccc2cc(C(=O)NCC3CCCO3)c(=O)oc12 (configuration not stated) was read as m-calpain inh inactive, Thrombin inh 104, FXIa inh inactive, FXIIa inh 1536 inactive and hK5 inh 44.
`Cc1ccc(N=C2NC(=O)S/C2=C\c2ccco2)cc1` gave m-calpain inh inactive, Thrombin inh inactive, FXIa inh inactive, FXIIa inh 1536 inactive and hK5 inh inactive.
CCOC(=O)N1CCN(C(=O)c2ccccc2N(C)S(C)(=O)=O)CC1 was read as m-calpain inh inactive, Thrombin inh 55, FXIa inh inactive, FXIIa inh 1536 inactive and hK5 inh inactive.
CCC1CCC2(CC1)SCC(=O)N2c1ccccc1 (configuration not stated) was read as m-calpain inh inactive, Thrombin inh inactive, FXIa inh 59, FXIIa inh 1536 inactive and hK5 inh 63.
Screening Cc1cc(NC(=O)c2c(Cl)cccc2Cl)no1 returned m-calpain inh inactive, Thrombin inh inactive, FXIa inh inactive, FXIIa inh 1536 inactive and hK5 inh inactive.
`COc1ccccc1NC(=S)N/N=C1\CC(C)(C)Oc2ccc(O)cc21` gave m-calpain inh inactive, Thrombin inh inactive, FXIa inh inactive, FXIIa inh 1536 inactive and hK5 inh 57.
COc1ccc(OC)c(CNc2ccc([N+](=O)[O-])cc2C)c1 was read as m-calpain inh 51, Thrombin inh inactive, FXIa inh inactive, FXIIa inh 1536 100 and hK5 inh inactive.
Screening O=C(CN1C(=O)/C(=C/c2cccc(Br)c2)SC1=S)Nc1cccnc1 returned m-calpain inh inactive, Thrombin inh inactive, FXIa inh inactive and FXIIa inh 1536 inactive.
`CCOc1ccc(NC(=S)Nc2ccc(Br)cc2Cl)cc1` gave m-calpain inh inactive, Thrombin inh inactive, FXIa inh inactive, FXIIa inh 1536 inactive and hK5 inh inactive.
`O=C(CN1C(=O)/C(=C/c2cccc(Br)c2)SC1=S)NC1=NCCS1` gave m-calpain inh 84, Thrombin inh inactive, FXIa inh inactive and FXIIa inh 1536 inactive.
Screening Cc1csc(NC(=O)CSc2nsc(SCC(=O)Nc3nc(C)cs3)c2C#N)n1 returned m-calpain inh inactive, Thrombin inh inactive, FXIa inh inactive, FXIIa inh 1536 inactive and hK5 inh inactive.
For Cc1ccccc1-n1nc(C(=O)c2cccs2)cc(-c2nc3ccccc3[nH]2)c1=N the results were m-calpain inh inactive, Thrombin inh inactive, FXIa inh inactive, FXIIa inh 1536 inactive and hK5 inh inactive.
For NC(=O)COC(=O)c1cccc(S(=O)(=O)N2CCN(c3ccc(F)cc3)CC2)c1 the results were m-calpain inh inactive, Thrombin inh inactive, FXIa inh inactive, FXIIa inh 1536 inactive and hK5 inh inactive.
`O=C(Cn1nnc2ccccc2c1=O)NC1CCCc2ccccc21` (configuration not stated) gave m-calpain inh inactive, Thrombin inh inactive, FXIa inh inactive, FXIIa inh 1536 inactive and hK5 inh inactive.
Screening COc1ccc(-c2nnc(SCc3nnc(-c4ccccc4)o3)n2C)cc1OC returned m-calpain inh inactive, Thrombin inh inactive, FXIa inh inactive, FXIIa inh 1536 inactive and hK5 inh inactive.
COc1ccc(CCNC(=O)Cn2nnc(-c3cccc(OC)c3OC)n2)cc1OC was read as m-calpain inh inactive, Thrombin inh inactive, FXIa inh inactive, FXIIa inh 1536 inactive and hK5 inh inactive.
`Cc1ccc(S(=O)(=O)Nc2ccc(NC(=O)CN3CCCCC3)c(Cl)c2)cc1` gave m-calpain inh inactive, Thrombin inh inactive, FXIa inh inactive, FXIIa inh 1536 inactive and hK5 inh inactive.
Screening Clc1ccccc1-c1nnc2sc(-c3cccs3)nn12 returned m-calpain inh 52, Thrombin inh inactive, FXIa inh inactive, FXIIa inh 1536 inactive and hK5 inh inactive.
Screening Cc1onc(-c2c(F)cccc2Cl)c1-c1nnc(-c2ccc(C(F)(F)F)cc2)o1 returned m-calpain inh inactive, Thrombin inh inactive, FXIa inh inactive, FXIIa inh 1536 57 and hK5 inh inactive.
`CCOC(=O)c1sc(N)c(C#N)c1CSc1nc2ccc(OCC)cc2[nH]1` gave m-calpain inh inactive, Thrombin inh inactive, FXIa inh inactive, FXIIa inh 1536 inactive and hK5 inh inactive.
For Cc1ccccc1N1C(=O)CC(Nc2ccc3c(c2)OCO3)C1=O (configuration not stated) the results were m-calpain inh inactive, Thrombin inh inactive, FXIa inh inactive and hK5 inh inactive.
Cc1ccc(NC(=O)COc2cccc(/C=C3\SC(=S)N(CCC(=O)O)C3=O)c2)cc1Cl was read as m-calpain inh 76, Thrombin inh inactive, FXIa inh inactive, FXIIa inh 1536 inactive and hK5 inh inactive.
For Cc1ccc(C)c(SCC(=O)OCC(=O)Nc2ccc(S(=O)(=O)N3CCOCC3)cc2)c1 the results were m-calpain inh inactive, Thrombin inh 50, FXIa inh inactive, FXIIa inh 1536 inactive and hK5 inh inactive.
Cc1ccc2cn[nH]c2c1N was read as m-calpain inh inactive, Thrombin inh inactive, FXIa inh inactive, FXIIa inh 1536 inactive and hK5 inh inactive.
For CC(=O)N1C(=O)/C(=C2\SC(=S)N(c3c(C)n(C)n(-c4ccccc4)c3=O)C2=O)c2ccccc21 the results were m-calpain inh inactive, Thrombin inh 50.1, FXIa inh inactive, FXIIa inh 1536 inactive and hK5 inh inactive.
`O=C(COc1ccc(Cl)cc1Cl)Nc1nc2n(n1)C(c1ccccc1)CC(=O)N2` (configuration not stated) gave m-calpain inh inactive, Thrombin inh inactive, FXIa inh inactive, FXIIa inh 1536 inactive and hK5 inh 58.

Compound activity deposited in PubChem by several laboratories.
